The subject of series [1] is B16. The series is described as follows: Inhibition of alpha-MSH-induced melanin production in mouse B16 cells after 72 hrs. Particulars: B16, 72 h. Type of series: functional, cell-based. In short, it runs like this: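 B16 cells were seeded at 2.5 × 10³ per well and held 24 h at 37 °C in 5% CO₂. They were then stimulated with α-MSH for 72 h plus sample (10 nM in methods; 100 nM in results text). Cells were lysed in 1 N NaOH–10% DMSO at 80 °C. Melanin was read at A405 against a synthetic melanin standard, as the mean of 3–5 independent experiments.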

In series [2] the test system is B16. Description: Inhibition of alpha-MSH-induced melanin production in mouse B16 cells at 10 uM after 72 hrs. The class given is functional. Particulars: B16, 72 h.
For series [3], the system named is B16. The series is described as follows: Cytotoxicity against mouse B16 cells assessed as viability at 1 to 30 uM after 72 hrs by MTT assay in presence of alphaMSH. Type of series: cell-based. To be noted: b16, 72 h. The gist of the method:
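B16 cells were exposed to test compound for 72 h with α-MSH (10 nM). They were then given MTT for 2 h, and the formazan was dissolved in 100% DMSO. Viability was read as optical density at 590 nm.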
In general terms: Tetrazolium assays rely on reduction of a dye to a coloured formazan, in cell work by metabolically active cells.

In series [4] the target is T1, Tyrosinase (Mus musculus) (UniProt P11344).
T1 sequence (whole entry): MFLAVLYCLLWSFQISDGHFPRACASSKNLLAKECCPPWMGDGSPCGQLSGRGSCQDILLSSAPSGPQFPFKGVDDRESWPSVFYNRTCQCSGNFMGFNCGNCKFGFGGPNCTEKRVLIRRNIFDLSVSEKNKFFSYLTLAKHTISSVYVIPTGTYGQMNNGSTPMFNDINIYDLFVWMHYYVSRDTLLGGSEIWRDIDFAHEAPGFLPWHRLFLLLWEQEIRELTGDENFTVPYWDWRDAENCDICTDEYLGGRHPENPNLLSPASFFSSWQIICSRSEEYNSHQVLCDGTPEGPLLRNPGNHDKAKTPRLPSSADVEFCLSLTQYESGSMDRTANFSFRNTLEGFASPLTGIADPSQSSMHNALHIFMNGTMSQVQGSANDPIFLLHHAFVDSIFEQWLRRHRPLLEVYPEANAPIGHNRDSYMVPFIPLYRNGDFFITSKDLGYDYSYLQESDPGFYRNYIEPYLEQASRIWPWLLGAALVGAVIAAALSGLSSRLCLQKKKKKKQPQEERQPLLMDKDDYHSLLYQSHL
The series is described as follows: Inhibition of mouse tyrosinase in 48 hrs alpha-MSH-induced mouse B16 cells by Western blot analysis. Type of series: cell-based. The gist of the method: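 B16 cells were stimulated with α-MSH for 48 h plus compound, then lysed in Tris/NaCl/SDS/NP-40 buffer with protease inhibitors at pH 7.4. Equal protein was run on SDS-PAGE, blotted to PVDF and blocked with milk or BSA. Anti-tyrosinase (1:1000) was applied overnight at 4 °C, with GAPDH (1:5000) as internal control. Detection used an HRP secondary and ECL.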

Series [5] addresses T1, Tyrosinase (Mus musculus). Description: Inhibition of mouse tyrosinase in 48 hrs alpha-MSH-induced mouse B16 cells at 0.3 to 10 uM. The class given is cell-based.
Series [6] concerns B16. The series is described as follows: Inhibition of alpha-MSH-induced melanin production in mouse B16 cells at 100 uM after 72 hrs. To be noted: B16, 72 h. The class given is functional.

Active and inactive are the calls of the source. No cut-off for these calls is given here.

For 25 compounds, IC50, inhibition and Activity results are on record in ChEMBL document CHEMBL1156902, “Evaluation of 3,4-dihydroquinazoline-2(1H)-thiones as inhibitors of alpha-MSH-induced melanin production in melanoma B16 cells” (Bioorg Med Chem, 2010).

Take `O=C1Nc2ccc(Cl)cc2CN1CCc1ccc(Cl)cc1`: in the series on B16 [1], the IC50 was greater than 10 µM. In addition, in the series on B16 [2], 10 µM produced 7% inhibition.
As for `Cc1ccc2c(c1)CN(CCc1ccc(Cl)cc1Cl)C(=S)N2`, in the series on B16 [3], the Activity entry is “Non-toxic”. For the same compound, in series [4], the inhibition entry is “Dose-dependent effect”. In addition, the IC50 in the series on B16 [1] was 0.5 µM. Further, the inhibition result in series [5] is “inactive”. The same compound gave an inhibition at 10 µM in the series on B16 [2] greater than 100%.
Consider `NC(=O)Nc1ccccc1`, for which at 100 µM the inhibition in the series with B16 [6] was 0%.
On to `Cc1ccc(CCN2Cc3cc(C)ccc3NC2=O)cc1`, for which the IC50 with B16 [1] is greater than 10 µM. The compound also displayed an inhibition at 10 µM with B16 [2] of 10%.
On the same counts, the results for `Cc1ccc2c(c1)CN(CCc1ccc(Cl)cc1Cl)C(=O)N2` are greater than 10 µM and 11%.
On the same counts, the results for `S=C1Nc2ccc(Cl)cc2CN1CCc1ccc(Cl)cc1` are 1.6 µM and greater than 100%.
For the compound `Cc1ccc2c(c1)CN(CCc1ccc(Cl)cc1)C(=S)N2`, half-maximal inhibition with B16 [1] (IC50) was put at 4.3 µM. Further, the inhibition at 10 µM with B16 [2] was greater than 100%.
In the series with B16 [1], `Cc1ccc2c(c1)CN(CCc1ccccc1)C(=S)N2` registered an IC50 of 0.8 µM. Moreover, the inhibition at 10 µM in the series on B16 [2] was greater than 100%.
On the same counts, the results for `O=C1Nc2ccc(Cl)cc2CN1CCc1ccccc1` are greater than 10 µM and 18%.
The compound `S=C1Nc2ccc(Cl)cc2CN1CCc1ccccc1` gave an IC50 in the series on B16 [1] of 2.8 µM. In the series with B16 [2], this compound yielded an inhibition at 10 µM greater than 100%.
On the same counts, the results for `Cc1ccc2c(c1)CN(CCc1ccccc1)C(=O)N2` are greater than 10 µM and 16%.
On the same counts, the results for `Cc1ccc(CCN2Cc3cc(C)ccc3NC2=S)cc1` are 2.7 µM and greater than 100%.
`OC[C@H]1O[C@@H](Oc2ccc(O)cc2)[C@H](O)[C@@H](O)[C@@H]1O` [ARBUTIN] yielded an IC50 in the series with B16 [1] of 180 µM.
Take `Cc1ccc2c(c1)CN(CCc1ccc(C(C)C)cc1)C(=S)N2`: the IC50 with B16 [1] worked out at 0.5 µM. Moreover, in the series on B16 [2], the inhibition at 10 µM was greater than 100%.
On the same counts, the results for `Cc1ccc(CCN2Cc3cc(Cl)ccc3NC2=S)cc1` are 5.5 µM and greater than 100%.
On the same counts, the results for `Cc1cccc2c1CN(CCc1ccccc1)C(=S)N2` are 1.1 µM and greater than 100%.
`Cc1ccc2c(c1)NC(=O)N(CCc1ccccc1)C2` had an IC50 with B16 [1] greater than 10 µM. This compound also returned an inhibition at 10 µM in the series on B16 [2] of 24%.
Regarding `O=c1cc(CO)occ1O` [KOJIC ACID], the IC50 with B16 [1] came out at 70 µM. In other words, the double-digit micromolar range.
In turn, `Cc1ccc2c(c1)CN(CCc1ccc(Cl)cc1)C(=O)N2` showed an IC50 in the series with B16 [1] greater than 10 µM. For the same compound, the inhibition at 10 µM in the series on B16 [2] came out at 15%.
On the same counts, the results for `Cc1ccc2c(c1)CN(CCc1ccc(C(C)C)cc1)C(=O)N2` are greater than 10 µM and 6%.
On the same counts, the results for `Cc1ccc2c(c1)NC(=S)N(CCc1ccccc1)C2` are 0.8 µM and greater than 100%.
Turning to `Cc1ccc2c(c1)CN(CCc1cccc3ccccc13)C(=O)N2`, the IC50 in the series with B16 [1] is greater than 10 µM. In the series with B16 [2], this compound gave an inhibition at 10 µM of 5%.
For `Cc1ccc2c(c1)CN(CCc1cccc3ccccc13)C(=S)N2` the same measures were 2.4 µM and greater than 100%.
On the same counts, the results for `Cc1ccc(CCN2Cc3cc(Cl)ccc3NC2=O)cc1` are greater than 10 µM and 6%.
`Cc1cccc2c1CN(CCc1ccccc1)C(=O)N2` gave an IC50 in the series on B16 [1] of 9.8 µM. Also, the inhibition at 10 µM with B16 [2] is 18%.

Broadly, the IC50 is the concentration at which inhibition is half-maximal. A lower IC50 goes with higher potency. The term inhibition denotes how much of the control response was suppressed.
